# Test results: PMC5327638 (Theranostics, 2017)
# How the values were obtained:
# [1] = target: chemokine receptor 4 (CXCR4), MDAMB231 X4 cells (Homo sapiens, UniProt P61073); experiment: Fluorescence flow cytometry saturation binding
# Procedure, shortened: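 Trypsinised cells (300000 per aliquot) were exposed to tracer at 0–1000 nM in 0.1% BSA/PBS for 1 hr at 4 °C, washed three times and resuspended. Flow cytometry used a 635 nm laser with a […] filter. Mean fluorescence counts gave saturation curves. Triplicates, total n=6.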
# [2] = tested on: MDAMB231 X4 tumor-bearing Balb/c nude mice; experiment: In vivo SPECT imaging in tumor-bearing mice; parameters: species or system mouse; conditions: i.v., 50 μg, 10 MBq; 24 hrs post-injection; n=5
# [3] = tested on: MDAMB231 X4 tumor-bearing Balb/c nude mice; experiment: Biodistribution by radiodetection; type: in vivo, mouse; conditions: 24 h after i.v. 50 μg (10 MBq), ^111In
# Procedure, shortened: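 Tracer was labelled with 111In alone or with 111In plus 165Ho, and 50 μg (10 MBq) was given i.v.; some mice had SPECT at 24 h first. Mice were killed at 24 h, and tissues were excised and weighed; dual-label samples were halved before weighing. Gamma counting used 245 keV for 60 s. cpm were converted to MBq, corrected for decay and counting efficiency. %ID/g = (MBq in tissue/injected dose ×100%)/tissue weight.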
# chemokine receptor 4 (CXCR4), MDAMB231 X4 cells, sequence (P61073 whole entry): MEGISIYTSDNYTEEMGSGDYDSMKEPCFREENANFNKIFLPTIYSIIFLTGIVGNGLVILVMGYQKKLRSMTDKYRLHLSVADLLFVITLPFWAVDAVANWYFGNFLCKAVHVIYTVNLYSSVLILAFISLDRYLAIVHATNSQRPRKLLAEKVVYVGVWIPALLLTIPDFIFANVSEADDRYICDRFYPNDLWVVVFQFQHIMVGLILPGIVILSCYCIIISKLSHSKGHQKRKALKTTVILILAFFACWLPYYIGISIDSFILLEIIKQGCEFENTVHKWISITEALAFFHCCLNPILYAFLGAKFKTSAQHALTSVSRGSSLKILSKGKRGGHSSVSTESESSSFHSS
smiles,measurement,setting,value
"CC(=O)N[C@@H](CCCNC(=N)N)C(=O)N[C@@H](CCCNC(=N)N)C(=O)N[C@@H](Cc1ccc2ccccc2c1)C(=O)N[C@H]1CSSC[C@@H](C(=O)N[C@@H](CCCNC(=N)N)C(N)=O)NC(=O)[C@H](CCCNC(N)=O)NC(=O)[C@H](CCCNC(=N)N)NC(=O)[C@H](Cc2ccc(O)cc2)NC(=O)[C@@H]2CCCN2C(=O)[C@@H](CCCCNC(=O)CCCNC(=O)[C@H](CCCCNC(=O)CCCCCN2C(=CC=CC=CC3=[N+](CCCCS(=O)(=O)O)c4ccc(S(=O)(=O)[O-])cc4C3(C)C)C(C)(C)c3cc(S(=O)(=O)O)ccc32)NC(=O)CN(CCN(CC(=O)O)CC(=O)O)CCN(CC(=O)O)CC(=O)O)NC(=O)[C@H](CCCNC(=N)N)NC(=O)[C@H](CCCNC(N)=O)NC(=O)[C@H](Cc2ccc(O)cc2)NC1=O (single isomer, unassigned) [hybrid-Cy5-Ac-TZ14011]",Kd,[1],245 ± 65 nM
same,"maximum signal intensity, flow cytometry","[1]; Cy5, saturation binding, n=6",1100 fluorescence counts
"CC(=O)N[C@@H](CCCNC(=N)N)C(=O)N[C@@H](CCCNC(=N)N)C(=O)N[C@@H](Cc1ccc2ccccc2c1)C(=O)N[C@H]1CSSC[C@@H](C(=O)N[C@@H](CCCNC(=N)N)C(N)=O)NC(=O)[C@H](CCCNC(N)=O)NC(=O)[C@H](CCCNC(=N)N)NC(=O)[C@H](Cc2ccc(O)cc2)NC(=O)[C@@H]2CCCN2C(=O)[C@@H](CCCCNC(=O)CCCNC(=O)[C@H](CCCCNC(=O)CCCCCN2C(=CC=CC=CC3=[N+](CCCCS(=O)(=O)O)c4ccc(S(=O)(=O)[O-])cc4C3(C)C)C(C)(C)c3cc(S(=O)(=O)O)ccc32)NC(=O)CN(CCN(CC(=O)O)CC(=O)O)CCN(CC(=O)O)CC(=O)O)NC(=O)[C@H](CCCNC(=N)N)NC(=O)[C@H](CCCNC(N)=O)NC(=O)[C@H](Cc2ccc(O)cc2)NC1=O (single isomer, unassigned) [^111In-hybrid-Cy5-Ac-TZ14011, metal not drawn]",uptake on SPECT images,[2],high uptake in the liver and kidneys as well as in the tumor
same,"uptake in tumor exceeding uptake in muscle, factor",[3],6
"CC(=O)N[C@@H](CCCNC(=N)N)C(=O)N[C@@H](CCCNC(=N)N)C(=O)N[C@@H](Cc1ccc2ccccc2c1)C(=O)N[C@H]1CSSC[C@@H](C(=O)N[C@@H](CCCNC(=N)N)C(N)=O)NC(=O)[C@H](CCCNC(N)=O)NC(=O)[C@H](CCCNC(=N)N)NC(=O)[C@H](Cc2ccc(O)cc2)NC(=O)[C@@H]2CCCN2C(=O)[C@@H](CCCCNC(=O)CCCNC(=O)[C@H](CCCCNC(=O)CCCCCN2C(=CC=CC=CC3=[N+](CCCCS(=O)(=O)O)c4ccc(S(=O)(=O)[O-])cc4C3(C)C)C(C)(C)c3cc(S(=O)(=O)O)ccc32)NC(=O)CN(CCN(CC(=O)O)CC(=O)O)CCN(CC(=O)O)CC(=O)O)NC(=O)[C@H](CCCNC(=N)N)NC(=O)[C@H](CCCNC(N)=O)NC(=O)[C@H](Cc2ccc(O)cc2)NC1=O (single isomer, unassigned) [^111In(^165Ho)-hybrid-Cy5-Ac-TZ14011, metal not drawn]","tumor to muscle ratio (T/M), radiodetection",[3]; n=3-5,4.38 ± 1.51
